{"data": "Results from different studies", "JAK1": "Tyrosine-protein kinase JAK1 (JAK1, Homo sapiens, UniProt P23458)", "JAK1 JH2": "Tyrosine-protein kinase JAK1, JH2 (JAK1, Homo sapiens, UniProt P23458)", "JAK1 JH1": "Tyrosine-protein kinase JAK1, JH1 (JAK1, Homo sapiens, UniProt P23458)", "note": "Compare with care: the assays were run in different laboratories."}
{"Structure (SMILES)": "CN(C)C1CCN(CC#Cc2nn(C3CCCC3)c3nc(NCc4ccccc4)ncc23)C1 (stereo not shown)", "target": "JAK1", "test": "enzyme activity, inhibitor, FRET", "setting": "0.1 µM", "endpoint": "inhibition", "result": "2%"}
{"Structure (SMILES)": "CC1=C(C#N)[C@@H](c2ccc3[nH]nc(C)c3c2)C(C#N)=C(c2ccc(Cl)cc2)N1", "target": "JAK1 JH2", "test": "cell-free assay, competition with immobilised ligand", "setting": "1 µM", "endpoint": "remaining binding", "result": "38.2%"}
{"Structure (SMILES)": "CN1CC(Oc2cnc(C#N)cc2-c2ccn3nc(NC(=O)C4CC4)cc3c2)C1", "target": "JAK1", "test": "enzyme activity, inhibitor", "setting": "1 µM", "endpoint": "inhibition", "result": "-10%"}
{"Structure (SMILES)": "COc1cc2c(Nc3ccc(Br)cc3F)ncnc2cc1OCC1CCN(C)CC1", "target": "JAK1", "test": "cell-free assay", "setting": "0.5 µM", "endpoint": "remaining signal", "result": "99.1%"}
{"Structure (SMILES)": "CC1CCCN1c1nccc(-c2cnn3ncccc23)n1 (stereo not shown)", "target": "JAK1", "test": "binding", "setting": "1 µM", "endpoint": "remaining binding", "result": "100%"}
{"Structure (SMILES)": "N#CCCc1ccc2c(c1)-c1[nH]c3ccc([N+](=O)[O-])cc3c1CC(=O)N2", "target": "JAK1", "test": "cell-free assay", "setting": "0.5 µM", "endpoint": "remaining signal", "result": "91.9%"}
{"Structure (SMILES)": "CS(=O)(=O)Nc1cccc(-c2csc(NC(=O)CSc3nc4nccnc4c(=O)n3CCc3ccccc3)n2)c1", "target": "JAK1", "test": "enzyme activity, inhibitor", "setting": "10 µM", "endpoint": "inhibition", "result": "9%"}
{"Structure (SMILES)": "Cc1sc(C(=O)NC2COC2)cc1-n1cc(NC(=O)Nc2c(F)cccc2Cl)cn1", "target": "JAK1", "test": "enzyme activity, inhibitor", "setting": "10 µM", "endpoint": "remaining activity", "result": "72.2%"}
{"Structure (SMILES)": "CS(=O)(=O)NCC[C@H](NC(=O)c1cncc2c1cnn2-c1ccc(F)cc1)c1ccnc(S(C)(=O)=O)c1", "target": "JAK1 JH1", "test": "cell-free assay, competition with immobilised ligand", "setting": "1 µM", "endpoint": "remaining binding", "result": "96%"}
{"Structure (SMILES)": "O=C1Nc2ccc(Cl)cc2C1=Cc1cc(Cl)c(O)c(Cl)c1", "target": "JAK1", "test": "cell-free assay", "setting": "0.5 µM", "endpoint": "remaining signal", "result": "103%"}
{"Structure (SMILES)": "N[C@H]1CCN(c2nccc(-c3cnn4ncccc34)n2)C1", "target": "JAK1 JH1", "test": "cell-free assay", "setting": "1 µM", "endpoint": "remaining signal", "result": "100%"}
{"Structure (SMILES)": "COc1cc2ncnc(Nc3ccc(F)c(Cl)c3)c2cc1OCCCN1CCOCC1", "target": "JAK1", "test": "cell-free assay", "setting": "0.5 µM", "endpoint": "remaining signal", "result": "102%"}
{"Structure (SMILES)": "CC/C(=N\\NC(=O)NCc1cccc(O)c1)c1ccc(O)c(C)c1O", "target": "JAK1", "test": "enzyme activity, inhibitor", "setting": "0.1 µM", "endpoint": "inhibition", "result": "3.4%"}
{"Structure (SMILES)": "Cc1cc(NC(=O)c2cccc3cc(-c4cccc5[nH]nc(N)c45)ccc23)ccc1F", "target": "JAK1 JH1", "test": "enzyme activity, inhibitor", "setting": "0.1 µM", "endpoint": "activity vs control", "result": "105%"}
{"Structure (SMILES)": "Cc1c[nH]c2nccc(Oc3c(F)cc(Nc4cc(Cl)nc(N)n4)cc3F)c12", "target": "JAK1 JH1", "test": "cell-free assay, competition with immobilised ligand", "setting": "0.1 µM", "endpoint": "remaining binding", "result": "80%"}
{"Structure (SMILES)": "COc1cc2ncnc(Nc3ccc(Oc4ccccc4)c(C)c3C)c2cc1OC", "target": "JAK1", "test": "enzyme activity, inhibitor", "setting": "1 µM", "endpoint": "inhibition", "result": "-4%"}
{"Structure (SMILES)": "O=c1nc(-c2ccccn2)sc2ccccc12", "target": "JAK1 JH2", "test": "binding, competition with immobilised ligand", "setting": "1 µM", "endpoint": "remaining binding", "result": "86%"}
{"Structure (SMILES)": "COc1cc(Cl)c(C(=O)N[C@@H](CN[C@H]2CC[C@@H](N)CC2)Cc2ccc(C#N)cc2)cc1-c1ccc(CN[C@H](C)c2ccc(C)cc2)o1", "target": "JAK1 JH1", "test": "enzyme activity, inhibitor", "setting": "1 µM", "endpoint": "remaining activity", "result": "101%"}
{"Structure (SMILES)": "CN(CCCC(F)(F)F)c1nccc(-c2cnn3ncccc23)n1", "target": "JAK1 JH1", "test": "cell-free assay, competition with immobilised ligand", "setting": "1 µM", "endpoint": "remaining binding", "result": "100%"}
{"Structure (SMILES)": "Cc1ccc(C(=O)NCc2ccsc2)cc1C#Cc1cn(C(C)C)c2ncnc(N)c12", "target": "JAK1 JH1", "test": "enzyme activity, inhibitor", "setting": "1 µM", "endpoint": "activity vs control", "result": "94%"}
{"Structure (SMILES)": "Cc1cnn2ncc(-c3ccnc(N(C)C)n3)c2c1", "target": "JAK1", "test": "binding", "setting": "1 µM", "endpoint": "remaining binding", "result": "51%"}
{"Structure (SMILES)": "CN([C@@H]1CCc2c(CC(=O)O)c3cc(S(C)(=O)=O)ccc3n2C1)S(=O)(=O)c1ccc(F)cc1", "target": "JAK1 JH2", "test": "cell-free assay, competition with immobilised ligand", "setting": "1 µM", "endpoint": "remaining binding", "result": "94%"}
{"Structure (SMILES)": "O=C(Nc1cnn(-c2csc(C(=O)NC3COC3)c2)c1)Nc1c(F)cccc1Cl", "target": "JAK1", "test": "enzyme activity, inhibitor", "setting": "5 µM", "endpoint": "remaining activity", "result": "107%"}
{"Structure (SMILES)": "CCOC(=O)c1cc2cc(-c3cc(C(=O)NCc4ccc(C(=O)O)cc4)nn3C)ccc2[nH]1", "target": "JAK1 JH1", "test": "cell-free assay, competition with immobilised ligand", "setting": "0.1 µM", "endpoint": "remaining binding", "result": "100%"}
{"Structure (SMILES)": "Nc1ncnc2occ(-c3ccc(NC(=O)Nc4cc(C(F)(F)F)ccc4F)cc3)c12", "target": "JAK1 JH2", "test": "cell-free assay, inhibitor", "setting": "20 µM", "endpoint": "remaining signal", "result": "67%"}
{"Structure (SMILES)": "CCOc1cc(-c2nncn2C)ccc1Nc1ncc2cc(C)nc(NCC(C)(C)C)c2n1", "target": "JAK1", "test": "enzyme activity, inhibitor, FRET", "setting": "1 µM", "endpoint": "inhibition", "result": "< 15%"}
{"Structure (SMILES)": "CN(C)C(=O)Cn1cc(-c2nc(C3(c4ccc(-c5cnc(N)nc5)cc4)CC3)no2)cn1", "target": "JAK1 JH2", "test": "cell-free assay, competition with immobilised ligand", "setting": "1 µM", "endpoint": "remaining binding", "result": "100%"}
{"Structure (SMILES)": "Cc1ccc(NC(=O)c2ccc(C)c(C(F)(F)F)c2)cc1C#Cc1nn(C2CCC(O)CC2)c2ncnc(N)c12 (stereo not shown)", "target": "JAK1 JH1", "test": "cell-free assay", "setting": "10 µM", "endpoint": "remaining signal", "result": "3%"}
{"Structure (SMILES)": "c1nc2c(Nc3ccc4c(c3)OCCO4)nc(Nc3ccc4c(c3)OCCO4)nc2[nH]1", "target": "JAK1 JH1", "test": "enzyme activity, inhibitor", "setting": "10 µM", "endpoint": "activity vs control", "result": "52%"}
{"Structure (SMILES)": "CC(=O)N1CCC(c2ccc(C(=O)NC(=N)N)cc2C(F)(F)F)CC1", "target": "JAK1 JH2", "test": "cell-free assay, competition with immobilised ligand", "setting": "1 µM", "endpoint": "remaining binding", "result": "100%"}
{"Structure (SMILES)": "CC(C)(C)c1nc2c(s1)c1nc(N)ncc1c1ccc(NS(=O)(=O)c3c(F)cccc3F)c(F)c12", "target": "JAK1", "test": "enzyme activity, inhibitor, radiometric", "setting": "1 µM", "endpoint": "remaining activity", "result": "90%"}
